Measurements from ChEMBL document CHEMBL4130351, “Novel pyrazolopyrimidines: Synthesis, in vitro cytotoxic activity and mechanistic investigation” (Eur J Med Chem, 2017).

How the values were obtained:
MCF7 [1] = experiment: Cytotoxicity against human MCF7 cells assessed as reduction in cell viability after 72 hrs by MTT assay; type: functional, cell-based; conditions: MCF7, 72 h
In short: (§1)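 MCF-7 and HepG2 cells in exponential growth were trypsinized and seeded at 1000–2000 cells/well, then incubated 24 h at 37 °C. Compound exposure was 72 h at 0.1, 10, 100 and 1000 μM. Cells took up 5% MTT for 2 h, and formazan was dissolved in acidified isopropanol for 30 min at room temperature. A570 was read, viability expressed as % of control, and IC50 obtained by curve fitting.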

HepG2 = experiment: Cytotoxicity against human HepG2 cells assessed as reduction in cell viability after 72 hrs by MTT assay; type: functional, cell-based; conditions: HepG2, 72 h; in short: as §1
MCF7 [2] = experiment: Cell cycle arrest in human MCF7 cells assessed as accumulation at S phase at 1.4 uM after 48 hrs by propidium iodide staining-based flow cytometry (reference value: 22.45%); type: functional
MCF7 [3] = experiment: Induction of apoptosis in human MCF7 cells assessed as caspase-3 activation at 1.4 uM after 10 mins by ELISA relative to control; type: functional
In short: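 MCF-7 treated at 1.4 μM or HepG2 at 0.4 μM. Cells were trypsinized, rinsed in PBS, pelleted (105–106 cells) and resuspended in 1 mL PBS. Lysis was by three freeze/thaw cycles, followed by a 1500×g spin for 10 min at 2–8 °C. Active caspase-3 (cleaved at Asp175/Ser176) in the lysate was quantified by sandwich ELISA with an anti-rabbit HRP step, read at 450 nm, in pg/mL against control.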

MCF7 [4] = experiment: Induction of apoptosis in human MCF7 cells assessed as early apoptotic cells at 1.4 uM after 24 hrs by Annexin V/propidium iodide double staining-based flow cytometry (reference value: 0.39 %); type: functional
In short: (§2)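 MCF-7 exposed at 1.4 μM or HepG2 at 0.4 μM for 24 or 48 h. Cells were collected in PBS, fixed in ice-cold 70% ethanol, washed, then resuspended in PI staining solution containing 0.1 mg/mL RNase plus PE-Annexin V. Staining was 10 min in the dark at 37 °C, followed by FACSCalibur flow cytometry.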

MCF7 [5] = experiment: Cell cycle arrest in human MCF7 cells assessed as accumulation at S phase at 1.4 uM after 24 hrs by propidium iodide staining-based flow cytometry (reference value: 22.45%); type: functional
MCF7 [6] = experiment: Induction of apoptosis in human MCF7 cells at 1.4 uM after 24 hrs by Annexin V/propidium iodide double staining-based flow cytometry (reference value: 0.62%); type: functional; in short: as §2
MCF7 [7] = experiment: Cell cycle arrest in human MCF7 cells assessed as accumulation at G0/G1 phase at 1.4 uM after 24 hrs by propidium iodide staining-based flow cytometry (reference value: 71.70%); type: functional
MCF7 [8] = experiment: Induction of apoptosis in human MCF7 cells assessed as viable cells at 1.4 uM after 24 hrs by Annexin V/propidium iodide double staining-based flow cytometry (reference value: 99.38 %); type: functional; conditions: MCF7, 24 h, read-out: Activity; in short: as §2
MCF7 [9] = experiment: Cell cycle arrest in human MCF7 cells assessed as accumulation at G0/G1 phase at 1.4 uM after 48 hrs by propidium iodide staining-based flow cytometry (reference value: 71.70%); type: functional
MCF7 [10] = experiment: Induction of apoptosis in human MCF7 cells assessed as late apoptotic cells at 1.4 uM after 48 hrs by Annexin V/propidium iodide double staining-based flow cytometry (reference value: 0.18 %); type: functional; in short: as §2
MCF7 [11] = experiment: Induction of apoptosis in human MCF7 cells assessed as early apoptotic cells at 1.4 uM after 48 hrs by Annexin V/propidium iodide double staining-based flow cytometry (reference value: 0.39 %); type: functional; in short: as §2
MCF7 [12] = experiment: Induction of apoptosis in human MCF7 cells assessed as viable cells at 1.4 uM after 48 hrs by Annexin V/propidium iodide double staining-based flow cytometry (reference value: 99.38 %); type: functional; conditions: MCF7, 48 h, read-out: Activity; in short: as §2
MCF7 [13] = experiment: Cell cycle arrest in human MCF7 cells assessed as accumulation at G2/M phase at 1.4 uM after 48 hrs by propidium iodide staining-based flow cytometry (reference value: 5.23%); type: functional
MCF7 [14] = experiment: Induction of apoptosis in human MCF7 cells assessed as late apoptotic cells at 1.4 uM after 24 hrs by Annexin V/propidium iodide double staining-based flow cytometry (reference value: 0.18 %); type: functional; in short: as §2
MCF7 [15] = experiment: Induction of apoptosis in human MCF7 cells at 1.4 uM after 48 hrs by Annexin V/propidium iodide double staining-based flow cytometry (reference value: 0.62%); type: functional; in short: as §2
MCF7 [16] = experiment: Induction of apoptosis in human MCF7 cells assessed as necrotic cells at 1.4 uM after 24 hrs by Annexin V/propidium iodide double staining-based flow cytometry (reference value: 0.05 %); type: functional; in short: as §2
MCF7 [17] = experiment: Cell cycle arrest in human MCF7 cells assessed as accumulation at G2/M phase at 1.4 uM after 24 hrs by propidium iodide staining-based flow cytometry (reference value: 5.23%); type: functional
MCF7 [18] = experiment: Induction of apoptosis in human MCF7 cells assessed as necrotic cells at 1.4 uM after 48 hrs by Annexin V/propidium iodide double staining-based flow cytometry (reference value: 0.05 %); type: functional; in short: as §2

SMILES: NS(=O)(=O)c1ccc(-n2ncc3c(=O)[nH]c(-c4ccc(Br)cc4)nc32)cc1
- IC50 (MCF7 [1]): 14.5 µM
- IC50 (HepG2): 42.6 µM

SMILES: NS(=O)(=O)c1ccc(-n2ncc3c(=O)[nH]c(-c4ccc(Cl)cc4)nc32)cc1
- IC50 (MCF7 [1]): 2.5 µM
- IC50 (HepG2): 23.9 µM

SMILES: COc1ccc(-c2nc3c(cnn3-c3ccc(S(N)(=O)=O)cc3)c(=O)[nH]2)cc1
- Activity (MCF7 [2]): 16.09%
- fold change (FC) (MCF7 [3]): 32
- Activity (MCF7 [4]): 4.39%
- IC50 (MCF7 [1]): 1.4 µM
- Activity (MCF7 [5]): 27.92%
- Activity (MCF7 [6]): 7.38%
- Activity (MCF7 [7]): 64.7%
- viability at 1.4 µM (MCF7 [8]): 72.6%
- Activity (MCF7 [9]): 72.3%
- Activity (MCF7 [10]): 3.64%
- IC50 (HepG2): > 100 µM
- Activity (MCF7 [11]): 6.49%
- viability at 1.4 µM (MCF7 [12]): 88.4%
- Activity (MCF7 [13]): 0%
- Activity (MCF7 [14]): 2.58%
- Activity (MCF7 [15]): 11.61%
- Activity (MCF7 [16]): 0.41%
- Activity (MCF7 [17]): 0%
- Activity (MCF7 [18]): 1.48%

SMILES: COc1ccc(-c2nc3c(cnn3-c3ccc(S(N)(=O)=O)cc3)c(=O)[nH]2)cc1OC
- IC50 (MCF7 [1]): > 100 µM
- IC50 (HepG2): > 100 µM

SMILES: COc1cccc2c1C(=O)c1c(O)c3c(c(O)c1C2=O)C[C@@](O)(C(=O)CO)C[C@@H]3O[C@H]1C[C@H](N)[C@H](O)[C@H](C)O1 [DOXORUBICIN]
- IC50 (MCF7 [1]): 1.02 µM
- IC50 (HepG2): 0.9 µM

SMILES: Nc1ncnc2c1cnn2-c1ccc(S(N)(=O)=O)cc1
- IC50 (MCF7 [1]): 40.7 µM
- IC50 (HepG2): 95.5 µM
